From ChEMBL document CHEMBL4007439, “Design, Synthesis, and Evaluation of a Novel Series of Oxadiazine Gamma Secretase Modulators for Familial Alzheimer's Disease” (J Med Chem, 2017)
pEC50, pIC50: −log10 of the molar value. Values after ≈ are worked out from the molar mass of the structure shown.

What was measured:
Brain [1] = test: Unbound drug level in rat brain at 30 mg/kg, po measured at 6 hrs post dose; format: ADME, organism-based; details: in vivo
Outline: (§1)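 Single oral dose of 30 mg/kg; brain (mouse, rat) and rat CSF Aβ42 and Aβ37 measured 6 h post-dose, expressed relative to vehicle; total and free brain drug levels and brain:plasma ratio taken at the same time.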

TK6 [2] = test: Genotoxicity in p53-competent human TK6 cells in absence of S9 fraction by GADD45alpha GFP reporter assay; format: toxicity, cell-based
Outline: (§2)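 GreenScreen GADD45alpha-GFP reporter assay in human cells, run externally.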

[3] = Ratio of drug level in brain to plasma in mouse at 30 mg/kg, po measured at 6 hrs post dose; format: ADME, organism-based; details: read-out: BPR; outline: as §1
[4] = Cmax in Cynomolgus monkey at 10 mg/kg, po; format: ADME, organism-based, Macaca fascicularis; parameters: dose 10 mg/kg, route oral; details: in vivo
Outline: (§3)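 Oral dosing; AUC and Cmax taken from the p.o. administration; bioavailability (%F) calculated from p.o. and i.v. data.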

[5] = AUClast in Wistar rat at 10 mg/kg, po; format: ADME, organism-based; parameters: dose 10 mg/kg, route oral, time 0 - last; details: in vivo; outline: as §3
Mus musculus [6] = test: Reduction in amyloid beta 42 levels in mouse brain at 30 mg/kg, po measured at 6 hrs post dose by ELISA; format: functional; outline: as §1
[7] = Modulation of gamma-secretase in human H4 cells expressing human APP751 assessed as inhibition of amyloid beta 42 production incubated overnight by sandwich ELISA; format: cell-based; details: Homo sapiens
Outline: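 Aβ42 EC50 in H4 cells overexpressing WT human APP751; each value is the average of n > 2 assays, each run in duplicate.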

[8] = Half life in Cynomolgus monkey at 1 mg/kg, iv; format: ADME, organism-based, Macaca fascicularis; details: in vivo
Outline: (§4)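 Intravenous dosing at 1 mg/kg; half-life, steady-state volume of distribution and clearance derived from the i.v. administration.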

Cytochrome P450 3A4 [9] = biological target: T1, Cytochrome P450 3A4 (Homo sapiens, UniProt P08684); test: Inhibition of CYP3A4 (unknown origin); format: ADME
[10] = Aqueous solubility of compound in phosphate buffer at pH 7.4 after 90 mins; format: physicochemical
Outline: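 Kinetic solubility method in pH 7.4 phosphate buffer, incubated 90 min at room temperature.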

[11] = Cmax in Wistar rat at 10 mg/kg, po; format: ADME, organism-based; parameters: dose 10 mg/kg, route oral; details: in vivo; outline: as §3
[12] = Unbound intrinsic clearance in rat hepatocytes; format: ADME, cell-based, Hepatocyte
Cynomolgus monkey [13] = test: AUClast in Cynomolgus monkey at 10 mg/kg, po; format: ADME, organism-based, Macaca fascicularis; parameters: dose 10 mg/kg, route oral, time 0 - last; details: in vivo; outline: as §3
[14] = Total drug level in mouse brain at 30 mg/kg, po measured at 6 hrs post dose; format: ADME, organism-based; details: read-out: Drug uptake; outline: as §1
[15] = Permeability from apical to basolateral side in human Caco2 cells; format: ADME, cell-based; details: Caco-2, read-out: permeability
Outline: (§5)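 Caco-2 monolayer assay; apical-to-basolateral permeability (cm/s) and efflux ratio used to judge P-gp efflux potential.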

Rattus norvegicus [16] = test: Increase in amyloid beta 37 levels in rat CSF at 30 mg/kg, po measured at 6 hrs post dose by ELISA relative to control; format: functional; outline: as §1
Mus musculus [17] = test: Increase in amyloid beta 37 levels in mouse brain at 30 mg/kg, po measured at 6 hrs post dose by ELISA relative to control; format: functional; outline: as §1
Cytochrome P450 3A4 [18] = biological target: T1, Cytochrome P450 3A4; test: Time dependent inhibition of CYP3A4 (unknown origin) at 5 to 25 uM; format: ADME
Cytochrome P450 1A2 = biological target: T2, Cytochrome P450 1A2 (Homo sapiens, UniProt P05177); test: Inhibition of CYP1A2 (unknown origin); format: ADME
T2 sequence (P05177 whole entry): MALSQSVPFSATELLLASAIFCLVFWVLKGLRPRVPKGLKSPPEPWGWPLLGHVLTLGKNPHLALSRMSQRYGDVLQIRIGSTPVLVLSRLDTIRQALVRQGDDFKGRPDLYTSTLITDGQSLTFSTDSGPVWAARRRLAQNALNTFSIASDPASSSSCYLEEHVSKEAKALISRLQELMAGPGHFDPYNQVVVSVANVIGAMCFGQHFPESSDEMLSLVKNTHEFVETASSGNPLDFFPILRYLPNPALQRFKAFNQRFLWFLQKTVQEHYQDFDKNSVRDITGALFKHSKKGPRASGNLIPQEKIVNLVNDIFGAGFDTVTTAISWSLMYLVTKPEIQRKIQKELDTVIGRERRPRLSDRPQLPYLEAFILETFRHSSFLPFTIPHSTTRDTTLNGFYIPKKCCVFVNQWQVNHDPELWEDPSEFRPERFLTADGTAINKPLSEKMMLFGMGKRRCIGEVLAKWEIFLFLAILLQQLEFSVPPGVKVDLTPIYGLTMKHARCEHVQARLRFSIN

[19] = biological target: Voltage-gated inwardly rectifying potassium channel KCNH2 (Homo sapiens, UniProt Q12809); test: Inhibition of human ERG by patch clamp assay
Outline: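 Functional patch clamp assay of hERG current; IC50 derived.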

[20] = Efflux ratio of permeability in human Caco2 cells; format: ADME, cell-based; details: Caco-2; outline: as §5
[21] = Clearance in Wistar rat at 1 mg/kg, iv; format: ADME, organism-based; details: in vivo; outline: as §4
Mus musculus [22] = test: Decrease in amyloid beta 42 in mouse brain at 30 mg/kg, po administered as single dose after 0.5 to 24 hrs; format: functional
Cynomolgus monkey [23] = test: Oral bioavailability in Cynomolgus monkey at 10 mg/kg; format: ADME, organism-based, Macaca fascicularis; details: in vivo; outline: as §3
[24] = Cytotoxicity against human HepG2 cells assessed as reduction in cell viability by measuring ATP; details: read-out: TC50 (the source's name)
[25] = Oral bioavailability in Wistar rat at 10 mg/kg; format: ADME, organism-based; details: in vivo; outline: as §3
[26] = Volume of distribution at steady state in Wistar rat at 1 mg/kg, iv; format: ADME, organism-based; details: in vivo, read-out: Vdss; outline: as §4
Cytochrome P450 2C19 = Cytochrome P450 2C19 (Homo sapiens, UniProt P33261); test: Inhibition of CYP2C19 (unknown origin); format: ADME
Mus musculus [27] = test: Decrease in amyloid beta 42 AUC(1 to 24 hrs) in mouse brain at 30 mg/kg, po administered as single dose after 0.5 to 24 hrs; format: functional
[28] = Total drug level in rat brain at 30 mg/kg, po measured at 6 hrs post dose; format: ADME, organism-based; details: read-out: Drug uptake; outline: as §1
Rattus norvegicus [29] = test: Reduction in amyloid beta 42 levels in rat CSF at 30 mg/kg, po measured at 6 hrs post dose by ELISA; format: functional; outline: as §1
Brain [30] = test: Unbound drug level in mouse brain at 30 mg/kg, po measured at 6 hrs post dose; format: ADME, organism-based; details: in vivo; outline: as §1
[31] = Half life in Wistar rat at 1 mg/kg, iv; format: ADME, organism-based; details: in vivo; outline: as §4
Rattus norvegicus [32] = test: Increase in amyloid beta 37 levels in rat brain at 30 mg/kg, po measured at 6 hrs post dose by ELISA relative to control; format: functional; outline: as §1
[33] = Volume of distribution at steady state in Cynomolgus monkey at 1 mg/kg, iv; format: ADME, organism-based, Macaca fascicularis; details: in vivo, read-out: Vdss; outline: as §4
Mus musculus [34] = test: Increase in amyloid beta 37 levels in mouse brain at 30 mg/kg, po measured at 0.5 to 24 hrs post dose by ELISA relative to control
TK6 [35] = test: Genotoxicity in p53-competent human TK6 cells in presence of S9 fraction by GADD45alpha GFP reporter assay; format: toxicity, cell-based; outline: as §2
Cytochrome P450 2C9 = Cytochrome P450 2C9 (Homo sapiens, UniProt P11712); test: Inhibition of CYP2C9 (unknown origin); format: ADME
Cytochrome P450 2D6 = Cytochrome P450 2D6 (Homo sapiens, UniProt P10635); test: Inhibition of CYP2D6 (unknown origin); format: ADME
Rattus norvegicus [36] = test: Reduction in amyloid beta 42 levels in rat brain at 30 mg/kg, po measured at 6 hrs post dose by ELISA; format: functional; outline: as §1
Cytochrome P450 2C8 = biological target: T3, Cytochrome P450 2C8 (Homo sapiens, UniProt P10632); test: Inhibition of CYP2C8 (unknown origin); format: ADME
T3 sequence (P10632 whole entry): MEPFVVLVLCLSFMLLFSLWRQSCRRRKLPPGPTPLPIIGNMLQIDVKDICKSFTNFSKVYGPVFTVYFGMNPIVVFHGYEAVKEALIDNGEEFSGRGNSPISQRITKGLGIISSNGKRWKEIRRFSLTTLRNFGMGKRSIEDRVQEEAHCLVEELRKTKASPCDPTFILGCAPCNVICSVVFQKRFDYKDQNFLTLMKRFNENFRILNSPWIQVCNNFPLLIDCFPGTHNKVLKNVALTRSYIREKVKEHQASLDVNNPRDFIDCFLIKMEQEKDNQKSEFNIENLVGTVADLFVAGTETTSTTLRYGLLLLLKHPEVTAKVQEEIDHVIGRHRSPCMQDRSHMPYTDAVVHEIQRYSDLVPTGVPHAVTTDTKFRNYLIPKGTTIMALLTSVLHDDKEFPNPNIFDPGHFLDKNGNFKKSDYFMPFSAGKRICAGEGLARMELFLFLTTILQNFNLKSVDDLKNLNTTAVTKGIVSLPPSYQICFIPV

T1 sequence (P08684 whole entry): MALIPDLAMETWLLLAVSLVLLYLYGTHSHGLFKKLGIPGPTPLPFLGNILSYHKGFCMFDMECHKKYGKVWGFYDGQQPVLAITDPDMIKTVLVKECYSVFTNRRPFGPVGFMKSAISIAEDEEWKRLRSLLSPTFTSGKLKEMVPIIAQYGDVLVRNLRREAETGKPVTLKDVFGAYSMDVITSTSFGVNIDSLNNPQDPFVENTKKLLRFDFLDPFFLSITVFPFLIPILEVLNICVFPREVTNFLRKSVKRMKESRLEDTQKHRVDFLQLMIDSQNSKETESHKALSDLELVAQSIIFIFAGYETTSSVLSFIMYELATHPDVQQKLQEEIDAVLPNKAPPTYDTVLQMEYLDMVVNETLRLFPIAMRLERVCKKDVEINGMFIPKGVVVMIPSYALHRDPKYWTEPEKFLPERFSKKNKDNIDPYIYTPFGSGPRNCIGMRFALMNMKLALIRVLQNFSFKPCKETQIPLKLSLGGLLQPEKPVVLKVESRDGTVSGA
Voltage-gated inwardly rectifying potassium channel KCNH2, sequence (Q12809 whole entry): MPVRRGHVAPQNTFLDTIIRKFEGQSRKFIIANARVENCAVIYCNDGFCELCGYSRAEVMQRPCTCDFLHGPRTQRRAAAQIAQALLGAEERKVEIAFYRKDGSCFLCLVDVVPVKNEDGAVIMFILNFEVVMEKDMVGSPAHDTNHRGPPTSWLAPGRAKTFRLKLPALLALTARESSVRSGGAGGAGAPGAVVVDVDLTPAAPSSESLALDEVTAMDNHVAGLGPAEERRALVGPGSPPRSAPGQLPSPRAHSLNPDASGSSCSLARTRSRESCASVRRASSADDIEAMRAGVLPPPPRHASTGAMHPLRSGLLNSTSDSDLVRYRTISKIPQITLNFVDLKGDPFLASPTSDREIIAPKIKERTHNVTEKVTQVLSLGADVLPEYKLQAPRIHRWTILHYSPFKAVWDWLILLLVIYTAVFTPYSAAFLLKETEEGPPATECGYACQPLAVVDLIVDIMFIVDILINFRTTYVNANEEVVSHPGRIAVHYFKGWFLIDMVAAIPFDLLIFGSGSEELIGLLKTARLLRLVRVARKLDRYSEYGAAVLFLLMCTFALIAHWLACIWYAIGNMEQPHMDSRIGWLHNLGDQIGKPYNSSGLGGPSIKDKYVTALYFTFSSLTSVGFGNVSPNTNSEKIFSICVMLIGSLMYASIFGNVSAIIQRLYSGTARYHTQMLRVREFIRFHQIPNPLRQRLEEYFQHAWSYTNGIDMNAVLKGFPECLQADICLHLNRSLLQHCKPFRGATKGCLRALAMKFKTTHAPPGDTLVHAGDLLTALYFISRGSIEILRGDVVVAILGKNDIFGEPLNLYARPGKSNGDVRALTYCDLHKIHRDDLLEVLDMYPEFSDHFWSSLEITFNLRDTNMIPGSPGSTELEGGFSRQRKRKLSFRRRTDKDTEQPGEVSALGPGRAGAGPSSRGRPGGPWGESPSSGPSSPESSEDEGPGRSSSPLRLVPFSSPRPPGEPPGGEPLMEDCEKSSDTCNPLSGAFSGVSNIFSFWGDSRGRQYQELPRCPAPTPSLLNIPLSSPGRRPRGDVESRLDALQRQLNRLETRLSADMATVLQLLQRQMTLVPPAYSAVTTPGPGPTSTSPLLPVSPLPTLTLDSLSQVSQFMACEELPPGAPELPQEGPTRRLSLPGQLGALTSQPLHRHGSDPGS
Cytochrome P450 2D6, sequence (P10635 whole entry): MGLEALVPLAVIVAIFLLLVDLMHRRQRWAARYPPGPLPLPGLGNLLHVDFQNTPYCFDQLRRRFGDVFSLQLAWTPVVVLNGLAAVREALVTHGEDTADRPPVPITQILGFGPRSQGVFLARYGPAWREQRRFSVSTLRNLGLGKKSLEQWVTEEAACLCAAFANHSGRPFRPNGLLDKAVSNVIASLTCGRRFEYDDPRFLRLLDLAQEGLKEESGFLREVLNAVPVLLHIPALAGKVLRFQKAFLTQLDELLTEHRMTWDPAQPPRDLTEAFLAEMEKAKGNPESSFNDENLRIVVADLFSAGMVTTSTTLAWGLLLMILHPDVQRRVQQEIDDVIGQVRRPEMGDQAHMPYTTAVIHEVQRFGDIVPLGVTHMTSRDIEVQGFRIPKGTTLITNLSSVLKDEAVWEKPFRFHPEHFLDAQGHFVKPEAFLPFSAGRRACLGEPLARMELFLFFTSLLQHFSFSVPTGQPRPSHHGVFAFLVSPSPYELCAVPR
Cytochrome P450 2C9, sequence (P11712 whole entry): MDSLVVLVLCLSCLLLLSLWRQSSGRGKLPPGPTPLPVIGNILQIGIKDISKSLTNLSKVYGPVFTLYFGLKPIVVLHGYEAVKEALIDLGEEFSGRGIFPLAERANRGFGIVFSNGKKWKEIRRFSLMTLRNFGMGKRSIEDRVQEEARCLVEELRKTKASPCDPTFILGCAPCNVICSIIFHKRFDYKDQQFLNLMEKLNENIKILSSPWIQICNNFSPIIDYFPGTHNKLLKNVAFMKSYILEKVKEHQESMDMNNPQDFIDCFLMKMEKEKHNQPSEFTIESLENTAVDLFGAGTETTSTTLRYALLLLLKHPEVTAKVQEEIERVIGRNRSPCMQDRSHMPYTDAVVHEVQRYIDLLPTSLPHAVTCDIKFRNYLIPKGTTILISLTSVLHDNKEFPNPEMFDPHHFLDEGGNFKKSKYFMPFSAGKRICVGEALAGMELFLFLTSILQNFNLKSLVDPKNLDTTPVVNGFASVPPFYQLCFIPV
Cytochrome P450 2C19, sequence (P33261 whole entry): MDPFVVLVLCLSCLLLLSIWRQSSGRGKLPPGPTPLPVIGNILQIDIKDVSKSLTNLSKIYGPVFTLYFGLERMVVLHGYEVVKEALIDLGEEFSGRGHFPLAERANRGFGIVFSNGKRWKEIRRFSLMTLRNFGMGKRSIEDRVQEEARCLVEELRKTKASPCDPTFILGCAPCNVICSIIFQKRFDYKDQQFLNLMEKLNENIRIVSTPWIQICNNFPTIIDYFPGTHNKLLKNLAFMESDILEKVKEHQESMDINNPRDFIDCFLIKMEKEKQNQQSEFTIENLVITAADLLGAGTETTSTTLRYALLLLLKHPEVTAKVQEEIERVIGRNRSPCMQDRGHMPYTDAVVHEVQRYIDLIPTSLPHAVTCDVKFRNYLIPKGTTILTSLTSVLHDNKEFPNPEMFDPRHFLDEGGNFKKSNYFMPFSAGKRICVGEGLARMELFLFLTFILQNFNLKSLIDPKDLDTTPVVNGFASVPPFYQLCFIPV

Question: With `COc1nc(C2=NOC[C@H](c3cc4ccccc4o3)N2)ccc1-n1cnc(C)c1` as the compound, how does the “Drug uptake(free)” value (Brain [1]) read?
Answer: The value was 156 nM.

Question: And the Activity (TK6 [2])?
Answer: The Activity was “Non-Toxic”.

Question: And the Kp at 6 h [3]?
Answer: The Kp at 6 h was 1.5.

Question: What about the Cmax [4] of the same compound?
Answer: Its Cmax is 11 µM.

Question: And the AUC(0-t) [5]?
Answer: Its AUC(0-t) is 67.8 µM·h.

Question: And the inhibition in vivo at 30 mg/kg (Mus musculus [6])?
Answer: Its inhibition in vivo at 30 mg/kg is 43%.

Question: What about the pEC50 [7] of the same compound?
Answer: The pEC50 was 7.46.

Question: And the half-life [8]?
Answer: The half-life was 1.5 h.

Question: And the pIC50 (Cytochrome P450 3A4 [9])?
Answer: The pIC50 was 4.60.

Question: And the solubility at 1.5 h [10]?
Answer: Its solubility at 1.5 h is 84 µM (≈ 32.7 µg/mL).

Question: And the Cmax [11]?
Answer: Its Cmax is 7.3 µM.

Question: What about the CL free [12] of the same compound?
Answer: Its CL free is 84 mL/min/kg.

Question: And the AUClast (Cynomolgus monkey [13])?
Answer: The AUClast was 8.1 µM·h.

Question: And the concentration at 6 h [14]?
Answer: The concentration at 6 h was 29.8 to 30 µM.

Question: And the Papp A→B [15]?
Answer: Its Papp A→B is 10 ×10⁻⁶ cm/s.

Question: What about the “fold change (FC)” value (Rattus norvegicus [16]) of the same compound?
Answer: Its value is 20.

Question: And the “fold change (FC)” value (Mus musculus [17])?
Answer: Its value is 3.2.

Question: What about the TDI (Cytochrome P450 3A4 [18]) of the same compound?
Answer: The TDI was “Not Active”.

Question: And the pIC50 (Cytochrome P450 1A2)?
Answer: The pIC50 was 5.52.

Question: And the pIC50 [19]?
Answer: The pIC50 was 4.82.

Question: What about the efflux ratio [20] of the same compound?
Answer: Its efflux ratio is 1.1.

Question: And the clearance [21]?
Answer: Its clearance is 5.8 mL/min/kg.

Question: What about the Imax (Mus musculus [22]) of the same compound?
Answer: The Imax was 45%.

Question: What about the F (Cynomolgus monkey [23]) of the same compound?
Answer: The F was 136%.

Question: And the CC50 [24]?
Answer: Its CC50 is over 72 µM.

Question: And the bioavailability [25]?
Answer: The bioavailability was 93%.

Question: And the Vd [26]?
Answer: The Vd was 1 L/kg.

Question: What about the pIC50 (Cytochrome P450 2C19) of the same compound?
Answer: Its pIC50 is 4.77.

Question: And the inhibition in vivo at 30 mg/kg (Mus musculus [27])?
Answer: The inhibition in vivo at 30 mg/kg was 34%.

Question: And the concentration at 6 h [28]?
Answer: Its concentration at 6 h is 13.7 µM.

Question: And the inhibition in vivo at 30 mg/kg (Rattus norvegicus [29])?
Answer: Its inhibition in vivo at 30 mg/kg is 58%.

Question: And the “Drug uptake(free)” value (Brain [30])?
Answer: Its value is 427 nM.

Question: What about the half-life [31] of the same compound?
Answer: Its half-life is 2.2 h.

Question: And the “fold change (FC)” value (Rattus norvegicus [32])?
Answer: The value was 2.5.

Question: And the Vd [33]?
Answer: Its Vd is 0.9 L/kg.

Question: What about the “fold change (FC)” value (Mus musculus [34]) of the same compound?
Answer: The value was 3.1.

Question: What about the Activity (TK6 [35]) of the same compound?
Answer: Its Activity is “Non-Toxic”.

Question: What about the pIC50 (Cytochrome P450 2C9) of the same compound?
Answer: Its pIC50 is 5.10.

Question: What about the pIC50 (Cytochrome P450 2D6) of the same compound?
Answer: The pIC50 was 5.70.

Question: What about the inhibition in vivo at 30 mg/kg (Rattus norvegicus [36]) of the same compound?
Answer: Its inhibition in vivo at 30 mg/kg is 30%.

Question: What about the pIC50 (Cytochrome P450 2C8) of the same compound?
Answer: The pIC50 was under 4.60.
